# ChEMBL document CHEMBL4130549, “Synthesis and bioactivities study of new antibacterial peptide mimics: The dialkyl cationic amphiphiles” (Eur J Med Chem, 2018)
# Calls of active or inactive are those of the source. The rule behind the calls is not given here.
# What was measured:
# Staphylococcus aureus [1] = experiment: Ratio of MBC for methicillin-resistant Staphylococcus aureus in presence of 50% plasma to MBC for methicillin-resistant Staphylococcus aureus; assay type: functional
# Summary of the method: (§1)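 MRSA at 10⁵ CFU/mL in 50% Mueller-Hinton broth plus 50% sheep serum, plasma or defibrinated whole blood. Serum and plasma were separated by centrifugation at 3,500 rpm for 10 min. Aqueous compound dilutions (512–4 µg/mL before mixing) were combined 1:3 with the suspension and incubated 20-24 h at 37 °C. Wells were plated on Mueller-Hinton agar for a further 20-24 h; MBC was taken as no colonies.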
# Enterobacteriaceae [2] = experiment: Antibacterial activity against NDM-1-producing Enterobacteriaceae isolate N2 after 16 to 20 hrs by broth microdilution method; assay type: functional
# Summary of the method: (§2)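 Broth microdilution per CLSI in cation-adjusted Mueller-Hinton broth; 4-6 h cultures (~10⁸ CFU/mL) diluted to ~10⁶ CFU/mL and mixed 1:1 with twofold dilutions of water-dissolved compound (256 to 0.5 µg/mL). Incubated 16-20 h at 37 °C; MIC read visually. Each concentration run in duplicate, whole experiment repeated at least twice. MRSA, KPC and NDM-1 strains were clinical isolates.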
# Klebsiella pneumoniae [3] = experiment: Antibacterial activity against carbapenemase-producing Klebsiella pneumoniae isolate K9 after 16 to 20 hrs by broth microdilution method; assay type: functional; summary of the method: as §2
# Staphylococcus aureus [4] = experiment: Antibacterial activity against Staphylococcus aureus ATCC 29213 after 16 to 20 hrs by broth microdilution method; assay type: functional
# Summary of the method: (§3)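 CLSI broth microdilution in cation-adjusted Mueller-Hinton broth. A 4-6 h culture was diluted to about 10⁶ CFU/mL and mixed 1:1 with twofold compound dilutions (256–0.5 µg/mL before mixing) prepared from aqueous stocks. Plates were incubated at 37 °C for 16-20 h. Each concentration was tested in duplicate, and the experiment was repeated at least twice.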
# Enterobacteriaceae [5] = experiment: Antibacterial activity against NDM-1-producing Enterobacteriaceae isolate N3 after 16 to 20 hrs by broth microdilution method; assay type: functional; summary of the method: as §2
# Staphylococcus aureus [6] = experiment: Bactericidal activity against Staphylococcus aureus after 20 to 24 hrs using compounds preincubated with 50% plasma for 3 to 6 hrs by broth microdilution method
# Staphylococcus aureus [7] = experiment: Antibacterial activity against methicillin-resistant Staphylococcus aureus isolate M6 after 16 to 20 hrs by broth microdilution method; assay type: functional; summary of the method: as §3
# Klebsiella pneumoniae [8] = experiment: Antibacterial activity against carbapenemase-producing Klebsiella pneumoniae isolate K10 after 16 to 20 hrs by broth microdilution method; assay type: functional; summary of the method: as §2
# Salmonella enterica = experiment: Antibacterial activity against Salmonella enterica after 16 to 20 hrs by broth microdilution method; assay type: functional; summary of the method: as §2
# Staphylococcus aureus [9] = experiment: Antibacterial activity against methicillin-resistant Staphylococcus aureus isolate M2 after 16 to 20 hrs by broth microdilution method; assay type: functional; summary of the method: as §3
# Staphylococcus aureus [10] = experiment: Antibacterial activity against methicillin-resistant Staphylococcus aureus isolate M10 after 16 to 20 hrs by broth microdilution method; assay type: functional; summary of the method: as §3
# Enterobacteriaceae [11] = experiment: Antibacterial activity against NDM-1-producing Enterobacteriaceae isolate N1 after 16 to 20 hrs by broth microdilution method; assay type: functional; summary of the method: as §2
# Enterobacteriaceae [12] = experiment: Antibacterial activity against NDM-1-producing Enterobacteriaceae isolate N9 after 16 to 20 hrs by broth microdilution method; assay type: functional; summary of the method: as §2
# Staphylococcus aureus [13] = experiment: Antibacterial activity against methicillin-resistant Staphylococcus aureus after 16 to 20 hrs by broth microdilution method; assay type: functional; summary of the method: as §3
# Staphylococcus aureus [14] = experiment: Antibacterial activity against methicillin-resistant Staphylococcus aureus isolate M4 after 16 to 20 hrs by broth microdilution method; assay type: functional; summary of the method: as §3
# Staphylococcus aureus [15] = experiment: Induction of inner membrane permeabilization in Staphylococcus aureus ATCC 29213 at 20 ug/ml measured every 2 mins for 12 mins by propidium iodide staining based fluorescence assay; assay type: functional, organism-based
# Summary of the method: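 Mid-log cells (~10^8 CFU/mL) pre-incubated with propidium iodide (10 µM, 50 µL), 30 min for S. aureus and 40 min for E. coli. Fluorescence (ex 535/em 617 nm) read for 8 min, then compound added to 20 µg/mL final and monitored every 2 min for 12 min. Water-treated control.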
# Klebsiella pneumoniae [16] = experiment: Antibacterial activity against carbapenemase-producing Klebsiella pneumoniae isolate K6 after 16 to 20 hrs by broth microdilution method; assay type: functional; summary of the method: as §2
# Enterobacteriaceae [17] = experiment: Antibacterial activity against NDM-1-producing Enterobacteriaceae isolate N10 after 16 to 20 hrs by broth microdilution method; assay type: functional; summary of the method: as §2
# Klebsiella pneumoniae [18] = experiment: Antibacterial activity against carbapenemase-producing Klebsiella pneumoniae isolate K3 after 16 to 20 hrs by broth microdilution method; assay type: functional; summary of the method: as §2
# Staphylococcus aureus [19] = experiment: Bactericidal activity against methicillin-resistant Staphylococcus aureus after 20 to 24 hrs by broth microdilution method; assay type: functional
# Summary of the method: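 For MBC, 20 µL from wells of the broth microdilution MIC plate showing little or no turbidity was plated on agar and incubated 20-24 h at 37 °C. MBC was the lowest concentration giving no colonies.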
# Enterobacteriaceae [20] = experiment: Antibacterial activity against NDM-1-producing Enterobacteriaceae isolate N5 after 16 to 20 hrs by broth microdilution method; assay type: functional; summary of the method: as §2
# Klebsiella pneumoniae [21] = experiment: Antibacterial activity against carbapenemase-producing Klebsiella pneumoniae isolate K5 after 16 to 20 hrs by broth microdilution method; assay type: functional; summary of the method: as §2
# Staphylococcus aureus [22] = experiment: Ratio of MBC for methicillin-resistant Staphylococcus aureus in presence of 50% serum to MBC for methicillin-resistant Staphylococcus aureus; assay type: functional; summary of the method: as §1
# Enterobacteriaceae [23] = experiment: Antibacterial activity against NDM-1-producing Enterobacteriaceae after 16 to 20 hrs by broth microdilution method; assay type: functional; summary of the method: as §2
# Staphylococcus aureus [24] = experiment: Antibacterial activity against methicillin-resistant Staphylococcus aureus isolate M5 after 16 to 20 hrs by broth microdilution method; assay type: functional; summary of the method: as §3
# Enterobacteriaceae [25] = experiment: Antibacterial activity against NDM-1-producing Enterobacteriaceae isolate N8 after 16 to 20 hrs by broth microdilution method; assay type: functional; summary of the method: as §2
# Klebsiella pneumoniae [26] = experiment: Antibacterial activity against carbapenemase-producing Klebsiella pneumoniae isolate K7 after 16 to 20 hrs by broth microdilution method; assay type: functional; summary of the method: as §2
# Staphylococcus aureus [27] = experiment: Bactericidal activity against methicillin-resistant Staphylococcus aureus after 20 to 24 hrs in presence of 50% plasma by broth microdilution method; assay type: functional, organism-based; summary of the method: as §1
# Escherichia coli = experiment: Antibacterial activity against Escherichia coli ATCC 25922 after 16 to 20 hrs by broth microdilution method; assay type: functional; summary of the method: as §2
# Staphylococcus aureus [28] = experiment: Bactericidal activity against methicillin-resistant Staphylococcus aureus after 20 to 24 hrs in presence of 50% serum by broth microdilution method; assay type: functional, organism-based; summary of the method: as §1
# Enterobacteriaceae [29] = experiment: Antibacterial activity against NDM-1-producing Enterobacteriaceae isolate N7 after 16 to 20 hrs by broth microdilution method; assay type: functional; summary of the method: as §2
# Enterococcus faecalis = experiment: Antibacterial activity against Enterococcus faecalis after 16 to 20 hrs by broth microdilution method; assay type: functional; summary of the method: as §2
# Staphylococcus aureus [30] = experiment: Induction of cytoplasmic membrane depolarization in Staphylococcus aureus ATCC 29213 at 20 ug/ml measured every 2 mins for 12 mins by diSC35 staining based fluorescence assay; assay type: functional, organism-based
# Summary of the method: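 Mid-log cells (4–6 h) pelleted, washed and resuspended (~10^8 CFU/mL) in PBS for S. aureus, or in 5 mM HEPES, 5 mM glucose and 100 mM KCl (1:1:1) for E. coli. Preloaded with diSC35 (10 µM, 50 µL), 30 min for S. aureus and 40 min plus EDTA (200 µM, 50 µL) for E. coli. Baseline read 8 min (ex 622/em 670 nm), then compound added to 20 µg/mL final and read every 2 min for 12 min. Water control.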
# Enterobacteriaceae [31] = experiment: Antibacterial activity against NDM-1-producing Enterobacteriaceae isolate N6 after 16 to 20 hrs by broth microdilution method; assay type: functional; summary of the method: as §2
# Staphylococcus aureus [32] = experiment: Antibacterial activity against methicillin-resistant Staphylococcus aureus isolate M1 after 16 to 20 hrs by broth microdilution method; assay type: functional; summary of the method: as §3
Structure (SMILES),Ratio (Staphylococcus aureus [1]),MIC (Enterobacteriaceae [2]),MIC (Klebsiella pneumoniae [3]),MIC (Staphylococcus aureus [4]),MIC (Enterobacteriaceae [5]),MBC (Staphylococcus aureus [6]),MIC (Staphylococcus aureus [7]),MIC (Klebsiella pneumoniae [8]),MIC (Salmonella enterica),MIC (Staphylococcus aureus [9]),MIC (Staphylococcus aureus [10]),MIC (Enterobacteriaceae [11]),MIC (Enterobacteriaceae [12]),MIC (Staphylococcus aureus [13]),MIC (Staphylococcus aureus [14]),Activity (Staphylococcus aureus [15]),MIC (Klebsiella pneumoniae [16]),MIC (Enterobacteriaceae [17]),MIC (Klebsiella pneumoniae [18]),MBC (Staphylococcus aureus [19]),further results
CCCCCCCCCN(CCCCCCCCC)C(=O)[C@@H](N)CCCN=C(N)N.Cl.Cl.Cl,2 - 4,4 µg/mL,4 µg/mL,1 µg/mL,4 µg/mL,16 µg/mL,2 µg/mL,4 µg/mL,4 µg/mL,1 µg/mL,2 µg/mL,4 µg/mL,4 µg/mL,2 µg/mL,1 µg/mL,Active,4 µg/mL,4 µg/mL,4 µg/mL,4 to 8 µg/mL,MIC (Enterobacteriaceae [20]): 4 µg/mL; MIC (Klebsiella pneumoniae [21]): 4 µg/mL; Ratio (Staphylococcus aureus [22]): 1 - 2; MIC (Enterobacteriaceae [23]): 4 µg/mL; MIC (Staphylococcus aureus [24]): 2 µg/mL; MIC (Enterobacteriaceae [25]): 2 µg/mL; MIC (Klebsiella pneumoniae [26]): 4 µg/mL; Activity (Staphylococcus aureus [27]): Active; MIC (Escherichia coli): 2 µg/mL; Activity (Staphylococcus aureus [28]): Active; MIC (Enterobacteriaceae [29]): 2 µg/mL; MIC (Enterococcus faecalis): 2 µg/mL; Activity (Staphylococcus aureus [30]): Active; MIC (Enterobacteriaceae [31]): 4 µg/mL; MIC (Staphylococcus aureus [32]): 2 µg/mL
CCCCCCCCCN(CCCCCCCCC)C(=O)[C@@H](N)CCCCN.Cl.Cl,2 - 4,2 µg/mL,2 µg/mL,1 µg/mL,2 µg/mL,16 µg/mL,1 µg/mL,2 µg/mL,2 µg/mL,1 µg/mL,0.5 µg/mL,2 µg/mL,4 µg/mL,0.5 µg/mL,2 µg/mL,Active,2 µg/mL,4 µg/mL,2 µg/mL,4 to 8 µg/mL,MIC (Enterobacteriaceae [20]): 2 µg/mL; MIC (Klebsiella pneumoniae [21]): 2 µg/mL; Ratio (Staphylococcus aureus [22]): 1 - 2; MIC (Enterobacteriaceae [23]): 2 µg/mL; MIC (Staphylococcus aureus [24]): 1 µg/mL; MIC (Enterobacteriaceae [25]): 2 µg/mL; MIC (Klebsiella pneumoniae [26]): 2 µg/mL; Activity (Staphylococcus aureus [27]): Active; MIC (Escherichia coli): 2 µg/mL; Activity (Staphylococcus aureus [28]): Active; MIC (Enterobacteriaceae [29]): 2 µg/mL; MIC (Enterococcus faecalis): 1 µg/mL; Activity (Staphylococcus aureus [30]): Active; MIC (Enterobacteriaceae [31]): 2 µg/mL; MIC (Staphylococcus aureus [32]): 1 µg/mL
CCCCCCCCCCN(CCCCCCCCCC)C(=O)[C@@H](N)CCCCN.Cl.Cl,2 - 4,4 µg/mL,4 µg/mL,4 µg/mL,4 µg/mL,16 µg/mL,1 µg/mL,4 µg/mL,2 µg/mL,1 µg/mL,1 µg/mL,4 µg/mL,4 µg/mL,1 µg/mL,2 µg/mL,Active,4 µg/mL,4 µg/mL,4 µg/mL,4 to 8 µg/mL,MIC (Enterobacteriaceae [20]): 4 µg/mL; MIC (Klebsiella pneumoniae [21]): 4 µg/mL; Ratio (Staphylococcus aureus [22]): 1 - 2; MIC (Enterobacteriaceae [23]): 4 µg/mL; MIC (Staphylococcus aureus [24]): 2 µg/mL; MIC (Enterobacteriaceae [25]): 4 µg/mL; MIC (Klebsiella pneumoniae [26]): 4 µg/mL; Activity (Staphylococcus aureus [27]): Active; MIC (Escherichia coli): 2 µg/mL; Activity (Staphylococcus aureus [28]): Active; MIC (Enterobacteriaceae [29]): 4 µg/mL; MIC (Enterococcus faecalis): 2 µg/mL; Activity (Staphylococcus aureus [30]): Active; MIC (Enterobacteriaceae [31]): 4 µg/mL; MIC (Staphylococcus aureus [32]): 1 µg/mL
